Measured values collected from several papers.
Compare with care: the assays were run in different laboratories.
Target: Receptor-interacting serine/threonine-protein kinase 4 (RIPK4, Homo sapiens, UniProt P57078)
Residues used in one study (P57078 1-832): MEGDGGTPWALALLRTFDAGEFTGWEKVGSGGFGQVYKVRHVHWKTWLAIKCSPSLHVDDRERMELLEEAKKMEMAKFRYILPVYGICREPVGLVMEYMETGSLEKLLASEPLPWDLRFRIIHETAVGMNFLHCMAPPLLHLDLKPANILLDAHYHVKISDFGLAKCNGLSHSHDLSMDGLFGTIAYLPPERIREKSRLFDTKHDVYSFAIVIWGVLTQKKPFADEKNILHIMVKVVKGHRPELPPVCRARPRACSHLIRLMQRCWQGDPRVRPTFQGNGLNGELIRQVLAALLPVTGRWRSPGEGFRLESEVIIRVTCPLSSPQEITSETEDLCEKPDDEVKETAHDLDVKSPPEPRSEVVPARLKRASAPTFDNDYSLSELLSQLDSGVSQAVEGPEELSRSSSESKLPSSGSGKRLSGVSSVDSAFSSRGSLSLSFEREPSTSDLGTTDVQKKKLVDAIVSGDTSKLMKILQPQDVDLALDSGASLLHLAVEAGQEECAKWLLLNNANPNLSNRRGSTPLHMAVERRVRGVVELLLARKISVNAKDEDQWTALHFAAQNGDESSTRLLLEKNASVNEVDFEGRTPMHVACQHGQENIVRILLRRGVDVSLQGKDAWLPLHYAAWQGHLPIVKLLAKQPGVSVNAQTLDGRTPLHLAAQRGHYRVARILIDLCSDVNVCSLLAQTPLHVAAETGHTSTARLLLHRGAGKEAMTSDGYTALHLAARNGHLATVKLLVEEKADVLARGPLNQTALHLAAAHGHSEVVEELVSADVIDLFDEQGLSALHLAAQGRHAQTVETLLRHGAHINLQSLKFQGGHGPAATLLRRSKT

The remaining binding of O=C(c1ccc(Nc2nccc(-c3cc4ccccc4s3)n2)cc1)N1CCC(N2CCCC2)CC1 is reported as 30% (binding; competition with immobilised ligand; 1 µM).
With c1cnn2ncc(-c3ccnc(N4CCC45COC5)n3)c2c1 the remaining binding was 52% (binding; 1 µM).
COc1cc(-c2cn(C3CCc4ccccc4N(CC(F)(F)F)C3=O)nn2)ccc1-n1ccc(C)n1 (stereo not drawn) has a remaining binding of 52% (cell-free assay; competition with immobilised ligand; 1 µM).
With COc1cnc(Nc2cccc(S(N)(=O)=O)c2)nc1N1CCN(c2ccccc2)CC1 the remaining binding was 86% (binding; competition with immobilised ligand; 1 µM).
With CC(=O)c1c(NS(C)(=O)=O)c2cc(-c3ccc(Cl)cc3)c(-c3ccc(Cl)cc3Cl)nc2n(C)c1=O the remaining binding was 61% (cell-free assay; competition with immobilised ligand; 1 µM).
The remaining binding of O=C(NCC1CCOCC1)c1n[nH]cc1NC(=O)c1c(F)cccc1F is reported as 70% (binding; competition with immobilised ligand; 1 µM).
For N[C@H]1CCN(c2nccc(-c3cnn4ncccc34)n2)C1, the remaining binding was 100% (binding; 1 µM).
The remaining binding of O=C(NCCCN1CCOCC1)c1ccc(Nc2ncc(Cl)c(-c3ccc(Cl)s3)n2)cc1 is reported as 46% (binding; competition with immobilised ligand; 1 µM).
C[C@@H]1CCN(c2nccc(-c3cnn4ncccc34)n2)C1 has a remaining binding of 18% (binding; 1 µM).
Nc1ncc2c(n1)-c1c([nH]c3ccc(C#CC4CC4)cc13)CCCC2 has a remaining binding of 100% (binding; competition with immobilised ligand; 1 µM).
The remaining binding of Cc1cnc(Nc2ccc(C(=O)N3CCC(N4CCCC4)CC3)cc2)nc1-c1cc2ccccc2s1 is reported as 28% (binding; competition with immobilised ligand; 1 µM).
CN(c1nccc(-c2cnn3ncccc23)n1)C1CC1 has a remaining binding of 100% (binding; 1 µM).
With CCN1CCN(Cc2ccc(C(=O)Nc3ccc(C)c(Oc4ccc5c(c4)CC(=O)N5)c3)cc2C(F)(F)F)CC1 the remaining binding was 100% (binding; competition with immobilised ligand; 1 µM).
CC1=C(C#N)[C@@H](c2ccc3[nH]nc(C)c3c2)C(C#N)=C(c2ccc(Cl)cc2)N1 has a remaining binding of 71.8% (cell-free assay; competition with immobilised ligand; 1 µM).
With CN(CCCC(F)(F)F)c1nccc(-c2cnn3ncccc23)n1 the remaining binding was 100% (binding; 1 µM).
Cc1c(NC(=O)c2cc(C(N)=O)nc3cc(F)ccc23)c(C(F)(F)F)nn1Cc1ccc(C#N)cc1 has a remaining binding of 92% (cell-free assay; competition with immobilised ligand; 1 µM).
The remaining binding of CNC(=O)[C@@H]1CC[C@@H](n2c(-c3ccc4cnccc4c3)nc3ccc(C(=O)NCc4cccc(C(N)=O)c4)cc32)C1 is reported as 65% (binding; competition with immobilised ligand; 1 µM).
With CN1CCN(c2cnc3c(C4CCN(C(=O)c5ccc(OC(F)(F)F)cc5N)CC4)ncnc3c2)CC1 the remaining binding was 100% (cell-free assay; competition with immobilised ligand; 1 µM).
With CN(C)c1nccc(-c2cnc3ncccn23)n1 the remaining binding was 71% (binding; 1 µM).
The remaining binding of CS(=O)(=O)N1CCCC(NC(=O)[C@H](CCC2CCCCC2)NC(=O)c2ccc(CNC(=O)c3cnc4ccccn34)cc2)C1 (stereo partly drawn) is reported as 92% (cell-free assay; competition with immobilised ligand; 0.1 µM).
For C[C@@H](c1ccc(-n2cnc3c(N)ncnc32)cc1)N1CCc2nn(C)c(Cc3ccccc3)c2C1=O, the remaining binding was 40% (binding; competition with immobilised ligand; 0.1 µM).
